Legend:
[1] = Antioxidant activity assessed as protection against peroxyl radical-induced alkaline phosphatase activity loss by microplate assay; format: functional
Summary of the method: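 Pure compounds were tested in the microplate alkaline phosphatase (ALP) oxidation-protection assay. The reported value is EC50, the antioxidant concentration that protects ALP by 50% from peroxyl radical-induced loss of activity.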

[2] = DPPH radical scavenging activity assessed as ratio of antioxidant concentration to drug level causing 50% decrease in DPPH level at steady state by microplate assay

| SMILES | EC50 [1] [nM] | Ratio [2] |
| --- | --- | --- |
| COc1ccc(CCO[C@@H]2O[C@H](CO)[C@@H](OC(=O)/C=C/c3ccc(O)c(O)c3)[C@H](O[C@@H]3O[C@@H](C)[C@H](O)[C@@H](O)[C@H]3O)[C@H]2O)cc1O [JIONOSIDE D] | 1100 | 0.17 |
| COc1cc([C@H]2Oc3c(OC)cc([C@@H](O)[C@@H](O)CO)cc3[C@@H]2CO)ccc1O[C@@H]1O[C@@H](C)[C@H](O)[C@@H](O)[C@H]1O | 9070 | 1.84 |
| C[C@@H]1O[C@@H](O[C@@H]2[C@@H](O)[C@H](OCCc3ccc(O)c(O)c3)O[C@H](COC(=O)CC3(O)CCC(=O)CC3)[C@H]2OC(=O)/C=C/c2ccc(O)c(O)c2)[C@H](O)[C@H](O)[C@H]1O | 1270 | 0.079 |
| COc1ccc(CCO[C@@H]2O[C@H](CO)[C@@H](OC(=O)/C=C/c3ccc(O)c(OC)c3)[C@H](O[C@@H]3O[C@@H](C)[C@H](O)[C@@H](O)[C@H]3O)[C@H]2O)cc1O [MARTYNOSIDE A] | 2420 | 0.38 |
| C[C@@H]1O[C@@H](O[C@@H]2[C@@H](O)[C@H](OCCc3ccc(O)c(O)c3)O[C@H](COC(=O)/C=C/c3ccc(O)c(O)c3)[C@H]2O)[C@H](O)[C@H](O)[C@H]1O [ISOACTEOSIDE] | 1200 | 0.07 |
| C[C@@H]1O[C@@H](O[C@@H]2[C@@H](O)[C@H](OCCc3ccc(O)c(O)c3)O[C@H](COC(=O)C[C@]3(O)CC[C@@H](O)CC3)[C@H]2OC(=O)/C=C/c2ccc(O)c(O)c2)[C@H](O)[C@H](O)[C@H]1O | 1270 | 0.098 |
| O=C(O)c1ccc(O)c(O)c1 [PROTOCATECHUIC ACID] | 2560 | 0.23 |
| C[C@@H]1O[C@@H](O[C@@H]2[C@@H](O)[C@H](OCCc3ccc(O)c(O)c3)O[C@H](CO)[C@H]2OC(=O)/C=C/c2ccc(O)c(O)c2)[C@H](O)[C@H](O)[C@H]1O [ACETOSIDE] | 1040 | 0.078 |
| O=c1c(O)c(-c2ccc(O)c(O)c2)oc2cc(O)cc(O)c12 [QUERCETIN] | 1000 | 0.09 |

From ChEMBL document CHEMBL1151950, “Antioxidant phenylethanoid glycosides and a neolignan from Jacaranda caucana” (J Nat Prod, 2009)
